Source: ChEMBL document CHEMBL1123476, “Synthesis of congeners and prodrugs of the benzene maleimide photoadduct mitindomide as potential antitumor agents. 2” (J Med Chem, 1986)
Values joined by “and” are separate entries in the source; they are usually repeats but may differ in a detail not shown here. Identical values can stand only once.

What was measured:
P388 [1] = test: (§1) Antitumor activity in P-388 lymphocytic leukemia system at 100 mg/kg dose levels per injection.; type: functional, Mus musculus
Summary of the method: (§2)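 P-388 leukemia in vivo, dosed Q01D×09 (one injection daily for 9 days, mg/kg per injection). Activity is %T/C, the median lifetime of treated animals divided by that of controls, ×100. Live animals on day 4 were counted against the total (survivors day 4). Repeat tests were done independently at different times.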

P388 [2] = test: Antitumor activity in P-388 lymphocytic leukemia system and the difference in body weight was calculated at 200 mg/kg dose levels per injection.; type: functional, Mus musculus; conditions: 200 mg/kg
P388 [3] = test: Antitumor activity in P-388 lymphocytic leukemia system and the difference in body weight calculated at 100 mg/kg dose levels per injection.; type: functional, Mus musculus; conditions: 100 mg/kg
P388 [4] = test: Antitumor activity in P-388 lymphocytic leukemia system and the difference in body weight was calculated at 50 mg/kg dose levels per injection.; type: functional, Mus musculus; conditions: 50 mg/kg
P388 [5] = test: (§3) Antitumor activity in P-388 lymphocytic leukemia system at 50 mg/kg dose levels per injection.; type: functional, Mus musculus; summary of the method: as §2
P388 [6] = test: Antitumor activity in P-388 lymphocytic leukemia system at 25 mg/kg dose levels per injection; type: functional, Mus musculus; conditions: 25 mg/kg; summary of the method: as §2
P388 [7] = test: as §1; type: functional, Mus musculus; remark: listed apart in the source
Summary of the method: (§4)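 P-388 leukemia in animals, Q01D×09 schedule: dose given daily for 9 days, in mg/kg per injection. Read-outs are survivors on day 4 (live/total animals), body-weight difference test minus control (g), and % T/C (median lifetime of treated ÷ median lifetime of controls × 100). Some compounds were tested in independent runs at different times.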

P388 [8] = test: (§5) Antitumor activity in P-388 lymphocytic leukemia system at 200 mg/kg dose levels per injection.; type: functional, Mus musculus; summary of the method: as §4
P388 [9] = test: as §5; type: functional, Mus musculus; summary of the method: as §2; remark: listed apart in the source
P388 [10] = test: Antitumor activity in P-388 lymphocytic leukemia system at 25 mg/kg dose levels per injection.; type: functional, Mus musculus; summary of the method: as §4
[11] = Solubility was determined; type: physicochemical
P388 [12] = test: as §3; type: functional, Mus musculus; summary of the method: as §4; remark: listed apart in the source
P388 [13] = test: Compound was tested for antitumor activity in P-388 lymphocytic leukemia system. at 200 mg/kg dose levels per injection; Toxic; type: functional, organism-based; parameters: dose 200 mg/kg; conditions: Mus musculus; summary of the method: as §2
P388 [14] = test: Compound was tested for antitumor activity in P-388 lymphocytic leukemia system at 166.7 mg/kg dose levels per injection; Toxic; type: functional, organism-based; parameters: dose 166.7 mg/kg; conditions: Mus musculus; summary of the method: as §2
P388 [15] = test: Compound was tested for antitumor activity in P-388 lymphocytic leukemia system. at 400 mg/kg dose levels per injection; type: functional, Mus musculus; summary of the method: as §2
P388 [16] = test: Compound was tested for antitumor activity in P-388 lymphocytic leukemia system at 400 mg/kg dose levels per injection; type: functional, Mus musculus; summary of the method: as §2
[17] = Solubility was determined; INS= less than 0.1; type: physicochemical
P388 [18] = test: Compound was tested for antitumor activity in P-388 lymphocytic leukemia system at 200 mg/kg dose levels per injection; type: functional, Mus musculus; summary of the method: as §2
P388 [19] = test: Compound was tested for antitumor activity in P-388 lymphocytic leukemia system at 400 mg/kg dose levels per injection; 6/6; type: functional, Mus musculus; summary of the method: as §4
P388 [20] = test: Compound was tested for antitumor activity in P-388 lymphocytic leukemia system at 200 mg/kg dose levels per injection.; type: functional, organism-based; parameters: dose 200 mg/kg; conditions: Mus musculus; summary of the method: as §2
P388 [21] = test: Compound was tested for antitumor activity in P-388 lymphocytic leukemia system at 200 mg/kg dose levels per injection; 0/6; type: functional, Mus musculus; summary of the method: as §4

Row | Compound | T/C (P388 [1]; 100 mg/kg) | T/C (P388 [5]; 50 mg/kg) | Survivors at day 4 (P388 [7]) | Survivors at day 4 (P388 [8]) | T/C (P388 [9]; 200 mg/kg) | Survivors at day 4 (P388 [12]) | T/C (P388 [1]) [%] | Weight difference (P388 [1]) [g] | T/C (P388 [5]) [%] | Weight difference (P388 [5]) [g] | Weight difference (P388 [16]) [g] | Solubility [17] | Survivors at day 4 (P388 [19]) | also measured
1 | O=C1C2C3C=CC(C2C(=O)N1CO)C1C(=O)N(CO)C(=O)C31 (centres undefined) | 144% and 137% | 127% and 140% | 6 | 6 | 160% and 152% | 6 | – | – | – | – | – | – | – | Weight difference (P388 [2]): -3.4 g and -4.1 g; Weight difference (P388 [3]): -3.9 g and -4 g; Weight difference (P388 [4]): -2.5 g and -1.8 g; T/C (P388 [6]): 114% and 132%; Survivors at day 4 (P388 [10]): 6; Solubility [11]: 0.5%
2 | CN1CCN(CN2C(=O)C3C4C=CC(C3C2=O)C2C3C(=O)N(CN5CCN(C)CC5)C(=O)C3C42)CC1 (centres undefined) | – | – | – | – | – | – | – | – | – | – | – | – | – | T/C (P388 [13]): Toxic; T/C (P388 [14]): Toxic
3 | CC1=CC2(C)C3C(=O)NC(=O)C3C1C1(C)C3C(=O)NC(=O)C3C21 (centres undefined) | – | – | 6 | 6 | – | 6 | 109 | -1.5 | 108 | -0.9 | -5.3 | Insoluble | 6 | T/C (P388 [15]): 101%; T/C (P388 [9]): 97%; Weight difference (P388 [18]): -1.8 g
4 | CCOC(=O)N1C(=O)C2C3C=CC(C2C1=O)C1C2C(=O)N(C(=O)OCC)C(=O)C2C31 (centres undefined) | 152% and 145% | 135% and 121% | 6 | 6 | – | 6 | – | – | – | – | – | Insoluble | – | Weight difference (P388 [1]; 100 mg/kg): -4.6 g and -5.5 g; T/C (P388 [20]): Toxic; Weight difference (P388 [5]; 50 mg/kg): -0.6 g and -0.8 g; T/C (P388 [6]): 124% and 116%; Survivors at day 4 (P388 [10]): 6; Weight difference (P388 [18]): -6.5 g; Survivors at day 4 (P388 [21]): 0
5 | CN1C(=O)C2C3C=CC(C2C1=O)C1C2C(=O)N(C)C(=O)C2C31 (centres undefined) | – | – | 6 | 6 | 111% and 104% | 6 | 111 | -0.8 | 108 | -0.9 | -2 | Insoluble | 6 | T/C (P388 [16]): 135%; Weight difference (P388 [18]; 200 mg/kg): -0.8 g and -1.4 g
6 | O=C(O)C1C2C(=O)N(CO)C(=O)C2C(C(=O)O)C2C3C(=O)N(CO)C(=O)C3C12 (centres undefined) | 120% and 107% | 92% and 105% | 6 | 6 | 114% and 120% | 6 | – | – | – | – | – | – | 6 | T/C (P388 [15]; 400 mg/kg): 129% and 131%; Weight difference (P388 [4]): -0.9 g and -1.2 g
7 | O=C1NC(=O)C2C1C(C(=O)O)C1C3C(=O)NC(=O)C3C1C2C(=O)O (centres undefined) | – | – | 6 | 6 | 92% and 91% | 6 | 97 | -0.7 | 94 | 0 | -0.2 | Insoluble | 6 | T/C (P388 [16]): 96%
